Reference: ChEMBL document CHEMBL1681789, “New bichalcone analogs as NF-κB inhibitors and as cytotoxic agents inducing Fas/CD95-dependent apoptosis” (Bioorg Med Chem, 2011)
Activity calls are given as the source filed them. No cut-off for these calls is given here.

Tests used:
[1] = tested on: KB; assay: Cytotoxicity against human KB cells after 3 days; assay type: functional; settings: 72 h
Summary of the method: (§1)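 Seeded at 1500–7500 cells/well; compounds added from DMSO-diluted stock. After 3 days, attached cells were fixed with cold 50% TCA, stained with 0.4% sulforhodamine B and read at 562 nm. EC50 is the concentration reducing growth by 50%, averaged over at least three independent determinations. Cells were grown in RPMI-1640 with […], 0.25% bicarbonate and 10% FBS.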

[2] = tested on: A549; assay: Cytotoxicity against human A549 cells after 3 days; assay type: functional; settings: A549, 72 h; summary of the method: as §1
[3] = tested on: HCT-8; assay: Cytotoxicity against human HCT8 cells after 3 days; assay type: functional; settings: HCT-8, 72 h; summary of the method: as §1
[4] = tested on: DU-145; assay: Cytotoxicity against human DU145 cells after 3 days; assay type: functional; settings: DU-145, 72 h; summary of the method: as §1
[5] = tested on: HT-29; assay: Cytotoxicity against human HT-29 cells for 24 hrs by MTT assay; assay type: functional, cell-based
Summary of the method: (§2)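 HT-29 cells in 96-well plates were exposed to 0–50 µM for 24 h, or to 30 µM for 12–72 h. MTT was then added for 4 h at 37 °C in the dark, and formazan was dissolved in DMSO and read at 570 nm. Viability is expressed as % of untreated OD, run in triplicate, mean±SD.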

[6] = tested on: HT-29; assay: Cytotoxicity against human HT-29 cells at 30 uM by MTT assay; assay type: functional, cell-based; settings: TDE = time-dependent effect; summary of the method: as §2
[7] = tested on: HT-29; assay: Cytotoxicity against human HT-29 cells assessed as nuclear shrinkage and chromatin condensation at 30 uM for 24 hrs using DAPI staining by fluorescence microscopy relative to untreated cells; assay type: functional, cell-based
Summary of the method: (§3)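 HT-29 cells, kept in RPMI-1640 with FBS and penicillin/streptomycin, were treated for 24 or 48 h. They were fixed in 4% paraformaldehyde for 30 min and stained with 1 µg/mL DAPI for 30 min in the dark. Nuclear morphology was examined by fluorescence microscopy at ×200.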

[8] = tested on: HT-29; assay: Cytotoxicity against human HT-29 cells assessed as nuclear shrinkage and chromatin condensation at 50 uM for 24 hrs using DAPI staining by fluorescence microscopy relative to untreated cells; assay type: functional, cell-based; summary of the method: as §3
[9] = tested on: HT-29; assay: Cytotoxicity against human HT-29 cells assessed as nuclear shrinkage and chromatin condensation at 30 uM for 48 hrs using DAPI staining by fluorescence microscopy relative to untreated cells; assay type: functional, cell-based; summary of the method: as §3
[10] = tested on: HT-29; assay: Cytotoxicity against human HT-29 cells assessed as nuclear shrinkage and chromatin condensation at 50 uM for 48 hrs using DAPI staining by fluorescence microscopy relative to untreated cells; assay type: functional, cell-based; summary of the method: as §3
[11] = tested on: HT-29; assay: Induction of apoptosis in human HT-29 cells assessed as DNA fragmentation at 30 uM using TUNEL staining by flow cytometry; assay type: functional, cell-based
Summary of the method: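 HT-29 cells in 6-well plates were treated with 30 µM for 24 and 48 h and harvested. They were labeled with TdT enzyme at 37 °C for 1 h, then FITC anti-digoxigenin conjugate at 37 °C for 30 min in the dark. TUNEL-positive cells were counted by flow cytometry, in triplicate.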

[12] = tested on: HT-29; assay: Induction of apoptosis in human HT-29 cells at 30 uM for 24 hrs pretreated with caspase 3 inhibitor […] for 1 hr by MTT assay; assay type: functional, cell-based
Summary of the method: (§4)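 HT-29 cells were pretreated for 1 h with caspase-3, -8 or -9 inhibitor (dissolved in DMSO, diluted in medium), then given 30 µM for 24 h. Viability was read by MTT at 570 nm, in triplicate.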

[13] = tested on: HT-29; assay: Induction of apoptosis in human HT-29 cells at 30 uM for 24 hrs pretreated with caspase 9 inhibitor Z-LEHD-FMK for 1 hr by MTT assay; assay type: functional, cell-based; summary of the method: as §4
[14] = tested on: HT-29; assay: Induction of apoptosis in human HT-29 cells at 30 uM for 24 hrs pretreated with caspase 8 inhibitor Z-IETD-FMK for 1 hr by MTT assay; assay type: functional, cell-based; summary of the method: as §4
[15] = tested on: HT-29; assay: Induction of apoptosis in human HT-29 cells assessed as increased expression of Fas/CD95 protein by Western blotting; assay type: functional, cell-based
Summary of the method: (§5)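 Total or cytosolic extracts (30 µg protein) from treated HT-29 cells were run on SDS-PAGE and transferred to PVDF. Blots were probed for 12 h with monoclonal antibodies to the named protein, followed by an HRP secondary, and detected by ECL.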

[16] = tested on: HT-29; assay: Induction of apoptosis in human HT-29 cells assessed as increased expression of FADD protein by Western blotting; assay type: functional, cell-based; summary of the method: as §5
[17] = tested on: HT-29; assay: Induction of apoptosis in human HT-29 cells assessed as increased expression of cytosolic cytochrome C protein by Western blotting; assay type: functional, cell-based; summary of the method: as §5
[18] = tested on: HT-29; assay: Induction of apoptosis in human HT-29 cells assessed as increased expression of Apaf-1 protein by Western blotting; assay type: functional, cell-based; summary of the method: as §5
[19] = tested on: HT-29; assay: Induction of apoptosis in human HT-29 cells assessed as increased expression of AIF protein by Western blotting; assay type: functional, cell-based; summary of the method: as §5
[20] = tested on: HT-29; assay: Induction of apoptosis in human HT-29 cells assessed as increased expression of Endo G protein by Western blotting; assay type: functional, cell-based; summary of the method: as §5
[21] = tested on: HT-29; assay: Induction of apoptosis in human HT-29 cells assessed as increased expression of caspase 3 protein by Western blotting; assay type: functional, cell-based; summary of the method: as §5
[22] = tested on: HT-29; assay: Induction of apoptosis in human HT-29 cells assessed as increased expression of Bax protein by Western blotting; assay type: functional, cell-based; summary of the method: as §5
[23] = tested on: HT-29; assay: Induction of apoptosis in human HT-29 cells assessed as increased expression of t-Bid protein by Western blotting; assay type: functional, cell-based; summary of the method: as §5
[24] = tested on: HT-29; assay: Induction of apoptosis in human HT-29 cells assessed as decreased expression of pro-caspase-8 protein by Western blotting; assay type: functional, cell-based; summary of the method: as §5
[25] = tested on: HT-29; assay: Induction of apoptosis in human HT-29 cells assessed as decreased expression of pro-caspase-9 protein by Western blotting; assay type: functional, cell-based; summary of the method: as §5
[26] = tested on: HT-29; assay: Induction of apoptosis in human HT-29 cells assessed as decreased expression of Bcl-2 protein by Western blotting; assay type: functional, cell-based; summary of the method: as §5
[27] = Inhibition of Nitric oxide synthase activity in mouse BV2 cells assessed as LPS-induced NO production after 24 hrs by Griess reaction; assay type: cell-based; settings: BV-2, 24 h
Summary of the method: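 Murine BV2 microglia were cultured in DMEM with 5% FBS and given 1–50 µM drug with 0.5 µg/mL LPS. Nitrite accumulated in the medium over 24 h was measured by Griess reagent. IC50 values are means ± SEM from 3–6 experiments on different days using different passages.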

[28] = tested on: BV-2; assay: Inhibition of NADPH oxidase mediated-ROS production in mouse BV2 cells; assay type: cell-based
Summary of the method: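 Compounds were incubated with 50 µg microglial cell homogenate for 20 min at 37 °C in the dark. Superoxide production was started with 200 µM NADPH, and chemiluminescence was followed for 30 min; the AUC represents ROS production. DPI served as positive control.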

[29] = tested on: HT-29; assay: Induction of apoptosis in human HT-29 cells assessed as caspase 3 activation at 30 uM for 24 hrs by MTT assay; assay type: functional, cell-based
[30] = tested on: HT-29; assay: Induction of apoptosis in human HT-29 cells assessed as caspase 8 activation at 30 uM for 24 hrs by MTT assay; assay type: functional, cell-based
[31] = tested on: HT-29; assay: Induction of apoptosis in human HT-29 cells assessed as caspase 9 activation at 30 uM for 24 hrs by MTT assay; assay type: functional, cell-based

With `COc1cc(C(=O)/C=C/c2cccnc2)cc(CN2CCN(c3ccc(C(C)=O)cc3)CC2)c1O` the GI50 [1] was 13.1 µM, the GI50 [2] was 9.77 µM and the GI50 [3] was 11.2 µM. For the same molecule, the GI50 [4] was 9.98 µM, the Activity [5] was “Dose-dependent effect” and the Activity [6] was “tde”. For the same molecule, the Activity [7] was “Active”, the Activity [8] was “Active” and the Activity [9] was “Active”. The Activity [10] was “Active”, the Activity [11] was “Active” and the Activity [12] was “inactive”. The Activity [13] was “inactive”, the Activity [14] was “inactive” and the Activity [15] was “Active”. For the same molecule, the Activity [16] was “Active”, the Activity [17] was “Active” and the Activity [18] was “Active”. The Activity [19] was “Active”, the Activity [20] was “Active” and the Activity [21] was “Active”. For the same molecule, the Activity [22] was “Active”, the Activity [23] was “Active” and the Activity [24] was “Active”. The Activity [25] was “Active”, the Activity [26] was “Active” and the IC50 [27] was 3.5 µM. For the same molecule, the inhibition [28] was “inactive”, the Activity [29] was “Active” and the Activity [30] was “Active”. For the same molecule, the Activity [31] was “Active”.
